Experimental data published in ChEMBL document CHEMBL2057101, “Fluorocyclines. 2. Optimization of the C-9 side-chain for antibacterial activity and oral efficacy” (J Med Chem, 2012).
Values after ≈ are worked out from the molar mass of the structure shown.

Assays:
[1] = tested on: Moraxella catarrhalis; assay: Antibacterial activity against Moraxella catarrhalis; format: functional
In short: (§1)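 MIC by broth microdilution in liquid medium per CLSI, in cation-adjusted Mueller Hinton broth made fresh and held at 4 °C before testing. Horse blood (defibrinated) added to the medium where appropriate. Runs were accepted only when the comparator antibiotics and ATCC QC strains fell within their recommended ranges.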

[2] = tested on: Acinetobacter baumannii; assay: Antibacterial activity against Acinetobacter baumannii; format: functional; in short: as §1
[3] = tested on: Streptococcus pneumoniae; assay: Antibacterial activity against Streptococcus pneumoniae SPN160; format: functional
In short: (§2)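 Broth microdilution MIC following CLSI methods in cation-adjusted Mueller Hinton broth, prepared fresh and held at 4 °C before testing. Defibrinated horse blood added to the medium where appropriate. Runs accepted when quality control ranges for comparator antibiotics and ATCC QC strains were met.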

[4] = tested on: Haemophilus influenzae; assay: Antibacterial activity against Haemophilus influenzae 551; format: functional; in short: as §1
[5] = tested on: Streptococcus pyogenes; assay: Antibacterial activity against Streptococcus pyogenes; format: functional; in short: as §1
[6] = tested on: Staphylococcus aureus; assay: Antibacterial activity against methicillin-resistant Staphylococcus aureus VL-137; format: functional; in short: as §2
[7] = tested on: Staphylococcus aureus; assay: Antibacterial activity against methicillin-resistant Staphylococcus aureus VL-137 infected in neutropenic Balb/c mouse assessed as reduction in lung CFU at 10 mg/kg, iv administered 2 and 12 hrs post infection measured 24 hrs post treatment; format: functional
In short: (§3)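 Female Balb/c mice (18−20 g) made neutropenic with IP cyclophosphamide, 150 and 100 mg/kg on days −4 and −1. Intranasal infection under light anesthesia. Treatment at 2 and 12 h post infection, oral 50 mg/kg/dose or IV 10 mg/kg/dose, six mice per group. At 24 h lungs were homogenized and plated on TSA (37 °C, 5% CO₂, overnight). Read-out is CFU/g lung.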

[8] = tested on: Streptococcus pneumoniae; assay: Antibacterial activity against Streptococcus pneumoniae 1629 infected in immunocompetent CD-1 mouse infection model assessed as reduction in lung CFU at 30 mg/kg, po administered 5, 24 and 36 hrs post infection measured 48 hrs post treatment
[9] = tested on: Staphylococcus aureus; assay: Antibacterial activity against methicillin-resistant Staphylococcus aureus VL-137 infected in neutropenic Balb/c mouse assessed as reduction in lung CFU at 50 mg/kg, po administered 2 and 12 hrs post infection measured 24 hrs post treatment; format: functional; in short: as §3
[10] = tested on: Streptococcus pneumoniae; assay: Antibacterial activity against Streptococcus pneumoniae ATCC 49619 isolate 106; format: functional; in short: as §1
[11] = tested on: Staphylococcus aureus; assay: Antibacterial activity against Staphylococcus aureus ATCC 13709 infected in po dosed CD-1 mouse assessed as increase in survival administered as single dose 1 hr post infection measured after 48 hrs post infection; format: functional; conditions: ATCC 13709, po, read-out: PD50
[12] = tested on: Escherichia coli; assay: Antibacterial activity against Escherichia coli ATCC 25922 isolate 107; format: functional; in short: as §1
[13] = Oral bioavailability in human; format: ADME, organism-based; conditions: in vivo
[14] = (§4) Oral bioavailability in CD1 mouse at 30 mg/kg; format: ADME, organism-based; conditions: CD1, mouse, in vivo
[15] = tested on: Streptococcus pneumoniae; assay: Antibacterial activity against tetracycline-resistant Streptococcus pneumoniae isolate 160 expressing tetM gene; format: functional
[16] = tested on: Staphylococcus aureus; assay: Antibacterial activity against Staphylococcus aureus ATCC 13709 infected in CD-1 mouse assessed as increase in survival at 3 mg/kg, iv administered as single dose 1 hr post infection measured after 48 hrs post infection; format: functional
In short: (§5)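 Mouse septicemia screen: S. aureus grown to log phase, diluted in 5% mucin to give 90% mortality within 48 h, inoculum 1.98 × 10⁶ CFU/mouse, 0.5 mL intraperitoneal into female CD-1 mice (18−20 g). Six mice per group. Single 30 mg/kg oral gavage or 3 mg/kg IV dose 1 h post infection. Infection controls received sterile water vehicle. Survival recorded at 48 h.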

[17] = tested on: Staphylococcus aureus; assay: Antibacterial activity against tetracycline-resistant Staphylococcus aureus isolate SA158 expressing TetK gene; format: functional
[18] = tested on: Staphylococcus aureus; assay: Antibacterial activity against Staphylococcus aureus ATCC 13709 infected in CD-1 mouse assessed as increase in survival at 30 mg/kg, po administered as single dose 1 hr post infection measured after 48 hrs post infection; format: functional; in short: as §5
[19] = Oral bioavailability in rat; format: ADME, organism-based; conditions: in vivo
[20] = tested on: Klebsiella pneumoniae; assay: Antibacterial activity against Klebsiella pneumoniae ATCC 13883; format: functional; in short: as §1
[21] = tested on: Staphylococcus aureus; assay: Antibacterial activity against tetracycline-susceptible Staphylococcus aureus ATCC 13709 Smith isolate SA100; format: functional; in short: as §2
[22] = tested on: Escherichia coli; assay: Antibacterial activity against Escherichia coli isolate EC155 expressing tetA gene; format: functional; in short: as §1
[23] = tested on: Staphylococcus aureus; assay: Antibacterial activity against tetracycline-resistant Staphylococcus aureus isolate SA161 expressing TetM gene; format: functional; in short: as §2
[24] = tested on: Mus musculus; assay: as §4; format: ADME, organism-based; conditions: mouse, in vivo, BLD = below limit of detection
[25] = tested on: Haemophilus influenzae; assay: Antibacterial activity against Haemophilus influenzae 551 infected in immunocompetent Sprague-Dawley rat assessed as reduction in lung CFU per gram of tissue at 25 mg/kg, iv administered 5, 24 and 48 hrs post infection measured after 72 hrs; format: functional
In short: (§6)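 Male Sprague-Dawley rats (175–200 g), immunocompetent, infected intratracheally with H. influenzae 551 (0.05 mL) under light anesthesia. Dosing at 5, 24 and 48 h post infection: test agent 100 mg/kg/dose orally or 25 mg/kg/dose IV; azithromycin 50 mg/kg/dose orally. Six rats per dose. Lungs removed 72 h after treatment began, homogenized, serially diluted, plated on TSA-II, incubated overnight at 37 °C in 5% CO2; CFU/g lung calculated.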

[26] = tested on: Haemophilus influenzae; assay: Antibacterial activity against Haemophilus influenzae 551 infected in immunocompetent Sprague-Dawley rat assessed as reduction in lung CFU per gram of tissue at 100 mg/kg, po administered 5, 24 and 48 hrs post infection measured after 72 hrs; format: functional; in short: as §6

Compound	MIC50 [1] [mg/L]	MIC90 [1] [mg/L]	MIC50 [3] [mg/L]	MIC90 [3] [mg/L]	MIC50 [4] [mg/L]	MIC90 [4] [mg/L]	MIC50 [5] [mg/L]	MIC90 [5] [mg/L]	MIC50 [6] [mg/L]	MIC90 [6] [mg/L]	MIC [10] [mg/L]	MIC [12] [mg/L]	MIC [15] [mg/L]	survival at 3 mg/kg [16] [%]	MIC [17] [mg/L]	survival at 30 mg/kg [18] [%]	MIC [20] [mg/L]	MIC [21] [mg/L]	MIC [22] [mg/L]	MIC [23] [mg/L]	other results
C[C@H]1COc2c(N3CCN(C)CC3)c(F)cc3c(=O)c(C(=O)O)cn1c23.C[C@H]1COc2c(N3CCN(C)CC3)c(F)cc3c(=O)c(C(=O)O)cn1c23.O [LEVOFLOXACIN]	0.031	0.063	1	1	0.016	0.031	0.5	2	16	> 32											MIC50 [2]: 4 mg/L; MIC90 [2]: 32 mg/L; MIC [4]: 0.016 mg/L
CC(=O)NC[C@H]1CN(c2ccc(N3CCOCC3)c(F)c2)C(=O)O1 [LINEZOLID]	8 (≈ 23.7 µM)	8 (≈ 23.7 µM)	1 (≈ 2.96 µM)	1 (≈ 2.96 µM)	8 (≈ 23.7 µM)	16 (≈ 47.4 µM)	1 (≈ 2.96 µM)	2 (≈ 5.93 µM)	2 (≈ 5.93 µM)	4 (≈ 11.9 µM)											log10CFU/g [7]: 1.29; log10CFU/g [8]: 3.56; log10CFU/g [9]: 2.46; MIC [4]: 8 mg/L (≈ 23.7 µM); MIC [5]: 1 mg/L (≈ 2.96 µM)
CN(C)c1cc(CNCC(C)(C)C)c(O)c2c1C[C@H]1C[C@H]3[C@H](N(C)C)C(O)=C(C(N)=O)C(=O)[C@@]3(O)C(O)=C1C2=O [OMADACYCLINE]											0.031 (≈ 0.0557 µM)	2 (≈ 3.59 µM)	0.125 (≈ 0.225 µM)	100	0.25 (≈ 0.449 µM)	33	2 (≈ 3.59 µM)	0.5 (≈ 0.898 µM)	16 (≈ 28.7 µM)	2 (≈ 3.59 µM)	ED50 [11]: 30.3 mg/kg; bioavailability [13]: 33%; bioavailability [14]: 1.5%; bioavailability [19]: 0.7%
CN(C)[C@@H]1C(O)=C(C(N)=O)C(=O)[C@@]2(O)C(O)=C3C(=O)c4c(O)cccc4[C@@](C)(O)[C@H]3C[C@@H]12 [TETRACYCLINE]											0.25 (≈ 0.563 µM)	2 (≈ 4.5 µM)		100		100	4 (≈ 9 µM)	1 (≈ 2.25 µM)	> 32	> 32	ED50 [11]: 6.9 mg/kg; bioavailability [13]: 50%; bioavailability [14]: 6.3%
CN(C)c1cc(NC(=O)CNC(C)(C)C)c(O)c2c1C[C@H]1C[C@H]3[C@H](N(C)C)C(O)=C(C(N)=O)C(=O)[C@@]3(O)C(O)=C1C2=O [TIGECYCLINE]											0.016 (≈ 0.0273 µM)	0.125 (≈ 0.213 µM)	0.016 (≈ 0.0273 µM)	100	0.063 (≈ 0.108 µM)	0	0.125 (≈ 0.213 µM)	0.063 (≈ 0.108 µM)	0.5 (≈ 0.854 µM)	0.13 (≈ 0.222 µM)	F [24]: BLD
CN(C)[C@@H]1C(O)=C(C(N)=O)C(=O)[C@@]2(O)C(O)=C3C(=O)c4c(O)c(NC(=O)[C@@H]5CCCN5C)cc(F)c4C[C@H]3C[C@@H]12 [TP-271]	0.016 (≈ 0.0286 µM)	0.016 (≈ 0.0286 µM)	0.016 (≈ 0.0286 µM)	0.016 (≈ 0.0286 µM)	0.25 (≈ 0.448 µM)	0.5 (≈ 0.895 µM)	0.016 (≈ 0.0286 µM)	0.016 (≈ 0.0286 µM)	0.031 (≈ 0.0555 µM)	0.13 (≈ 0.233 µM)	0.016 (≈ 0.0286 µM)	0.25 (≈ 0.448 µM)	0.016 (≈ 0.0286 µM)	100	0.13 (≈ 0.233 µM)	100	2 (≈ 3.58 µM)	0.13 (≈ 0.233 µM)	8 (≈ 14.3 µM)	0.25 (≈ 0.448 µM)	log10CFU/g [25]: 4.87; MIC [1]: 0.016 mg/L (≈ 0.0286 µM); log10CFU/g [7]: 3.03; log10CFU/g [8]: 4.75; MIC50 [2]: 0.13 mg/L (≈ 0.233 µM); MIC90 [2]: 1 mg/L (≈ 1.79 µM); MIC [3]: 0.016 mg/L (≈ 0.0286 µM); log10CFU/g [9]: 1.99; MIC [5]: 0.016 mg/L (≈ 0.0286 µM); bioavailability [19]: 5.7%; log10CFU/g [26]: 1.77
